APJ antagonist = blocks the human apelin receptor APJ; CHO-K1 APJ beta-arrestin complementation, luminescence; inhibition, % at 20 µM; 330,000 compounds, 0.32% hits; AID 2521;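 active = inhibition above about 40% at 20 µM, limit read from the data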;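 note: cells challenged with 10 nM apelin-13 agonist together with compound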
CCR6 antag = antagonists of human CCR6 receptor. CHO-K1 CCR6 PathHunter beta-arrestin, luminescence, CCL20-stimulated. P51684. inhibition, % at 20 µM. 340,000 compounds, 0.49% hits;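 active = compounds whose inhibition of the agonist-driven luminescence signal at 20 µM reaches about 50%, limit read from the data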;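 note: cells stimulated with CCL20 at 14 nM final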
EBI2 antag = EBI2 (human) antagonism | 360,000 compounds, 0.81% hits | P32249 | AID 651636 | inhibition, % at 5 µM | EBI2 beta-arrestin recruitment, luminescence, 7a,25-OHC stimulated; in the data active = inhibition above about 38%;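 note: enzyme fragment complementation signal reports receptor beta-arrestin coupling in cells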
Target sequence (P32249 whole entry, looked up, the tested form may be a part): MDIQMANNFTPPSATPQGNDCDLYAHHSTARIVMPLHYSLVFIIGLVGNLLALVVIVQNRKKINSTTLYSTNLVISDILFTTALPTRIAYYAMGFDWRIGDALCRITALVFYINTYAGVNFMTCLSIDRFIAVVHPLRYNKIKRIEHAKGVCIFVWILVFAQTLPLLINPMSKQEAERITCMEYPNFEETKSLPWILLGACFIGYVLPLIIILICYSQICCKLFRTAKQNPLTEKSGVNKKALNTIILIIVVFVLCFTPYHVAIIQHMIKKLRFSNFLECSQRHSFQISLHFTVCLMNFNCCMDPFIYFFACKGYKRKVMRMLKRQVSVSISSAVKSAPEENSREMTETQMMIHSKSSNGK
APJ ag = agonists of human APJ apelin receptor; P35414; activation, % at 20 µM; AID 2520; 330,000 compounds, 0.11% hits; CHO-K1 APJ PathHunter beta-arrestin, luminescence; 0% DMSO wells, 100% apelin;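 active = activation more than six SD over the plate average, tested at 20 µM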
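system = engineered CHO-K1 APJ arrestin reporter cells | input = 1000 cells per well | timing = overnight seeding, 90 min compound at 25 °C, 1 h detection | measured by = enzyme-fragment complementation luminescence | read-out = beta-arrestin recruitment to APJ as agonist activity, luminescent signal | control set = negative DMSO alone, positive Apelin-13 at 10 nM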
CXCR6 inh = blocks human CXCR6 beta-arrestin recruitment; inhibition, % at 20 µM; O00574; CHO-K1 PathHunter CXCR6 beta-arrestin, luminescence; 360,000 compounds, 0.36% hits; in the data active = inhibition above about 34%, passing the limit was not always enough;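 note: antagonist mode with CXCL16 agonist at 10 nM final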
m5-HT2A agonist = activates the mouse 5-HT2A serotonin receptor; P35363; CHO-K1 mHTR2A beta-arrestin complementation, luminescence; percent of 30 µM serotonin response; activation, % at 7.6 µM; 360,000 compounds, 0.66% hits;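 active = activation above a run cutoff, the mean activation of all tested compounds plus 3 SD, cut at about 14% in these data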
APJ antag conf = APJ receptor antagonism confirmation. shares compounds with APJ antagonist. APJ beta-arrestin recruitment, luminescence, antagonist mode. inhibition, % at 20 µM. 950 compounds, 66% hits. AID 2766; in the data active = inhibition above about 50%
Large screens that a line does not name were inactive (follow-up assays come after a bar, where shown). Hits are enriched below; roughly 2.1% of the tested compounds scored in any of these assays.

Cc1cc(C(=O)N2CCN(C(c3ccccc3)c3ccccc3)CC2)no1	none
CCCS(=O)(=O)c1ncc(Cl)c(C(=O)Nc2ccc(S(=O)(=O)Nc3ncccn3)cc2)n1	none
CC(NC(=O)/C=C/c1ccccc1)c1ccccc1 (centres undefined)	none
O=C(C[N+]1(CC#Cc2ccccc2)CCCCC1)c1ccc(Cl)cc1	APJ antagonist 57 | APJ antag conf inactive
CCCCNC(=S)NNC(=O)CCn1nc(C)c(Br)c1C	APJ antagonist 64.3 | APJ antag conf 124.8
CC1=NN(C(N)=S)C(=O)C1N=Nc1c(C)cc(C)cc1C (centres undefined)	none
COc1ccc(NC(=O)CCSc2ccc(C)cc2)cc1	none
COc1ccccc1Oc1cc(-n2nc(C)cc2C)ncn1	APJ antagonist 54.3 | APJ antag conf inactive
Cc1cc(Cn2nnc3ccccc32)c(O)c(C(C)(C)C)c1	APJ antagonist 42.9 | APJ antag conf inactive
C[C@H]1CN([C@@H](C)CO)C(=O)c2cccc(NC(=O)Nc3ccc(C(F)(F)F)cc3)c2O[C@@H]1CN(C)C(=O)Nc1ccc(F)cc1	none
O=C1NC[C@H](CCCCN2C[C@H](Cc3ccc(O)cc3)N(Cc3ccccc3)C(=O)C2=O)N(Cc2ccccc2)C1=O	none (no result: APJ antagonist, CCR6 antag, APJ ag)
CCc1ccc(NC(=O)C2CCCN2S(=O)(=O)c2ccc3c(c2)n(C)c(=O)c(=O)n3C)cc1 (centres undefined)	none
CCCCCCSc1ccc(-c2nc3ccc(Cl)cn3c2NCCCC)cc1OC	none
COc1cc(/C=C/C(=O)CC(=O)/C=C/c2ccc(O)c(OC)c2)ccc1O	APJ antagonist 62, CCR6 antag 66 | APJ antag conf 93
COc1cc(/C=C2/SC(=S)N(C)C2=O)ccc1OC(=O)c1ccco1	APJ antagonist 46 | APJ antag conf inactive
COc1ccc(-c2cc(C(F)F)n3ncc(C(=O)Nc4cc(C)on4)c3n2)cc1	none
CCC[N+](CC#Cc1ccccc1)(CCC)CC(=O)c1ccc(Cl)cc1	APJ antagonist 60 | APJ antag conf 53
Cc1ccccc1NC(=O)CCC(=O)OCC(=O)c1cccc([N+](=O)[O-])c1	APJ antagonist 56.2, CCR6 antag 54.1 | APJ antag conf 98.1
COc1cc(O)c2c(c1)COC2=O	APJ antagonist 44 | APJ antag conf inactive
Cc1cc(C)cc(N2C(=O)c3nccnc3C2=O)c1	none
CC1CCCCN1S(=O)(=O)c1ccc(C(=O)N(CCCN(C)C)c2nc3ccc(Br)cc3s2)cc1 (centres undefined)	APJ antagonist 48 | APJ antag conf inactive
Cc1ccc(-c2nnc(SCC(=O)NC3CC3)o2)cc1	none
O=C(CCCC(=O)OCC(=O)c1ccc(Cl)cc1Cl)Nc1cc(C(F)(F)F)ccc1Cl	APJ antagonist 42.9, CCR6 antag 72.0 | APJ antag conf 54.6
CN1CCCC(OC(=O)c2cc(Br)ccc2Cl)C1 (centres undefined)	APJ antagonist 50.7 | APJ antag conf inactive
CSc1ccccc1C(=O)NC1CCCCCC1	APJ antagonist 46 | APJ antag conf inactive
CCOC(=O)c1c(C)[nH]c(C)c1C(=O)Cn1nnc(-c2ccccc2C)n1	APJ antagonist 46.4 | APJ antag conf inactive
O=C(COc1ccc(F)cc1Cl)N(Cc1nnc(-c2ccccc2Cl)o1)C1CC1	none
COc1cc(C(=O)N/N=C(\c2ccccc2)c2ccccn2)cc(OC)c1OC	APJ antagonist 43, CCR6 antag 90, CXCR6 inh 63 | APJ antag conf 73
Clc1ccc(NCc2nnc3n2CCCCC3)cc1	APJ antagonist 57.7 | APJ antag conf inactive
CC(=O)c1cccc(NC(=O)c2ccc(OC3CSC3)cc2)c1	none
COc1cccc2cc(C(C)OC(=O)Nc3ccc(C)cc3)oc12 (centres undefined)	none
CCN(CC)c1nc(C)c(C(=S)Nc2cc([N+](=O)[O-])ccc2Cl)s1	APJ antagonist 40.1, CCR6 antag 57.0, CXCR6 inh 42.2 | APJ antag conf 100.1
O=C(CCC(=O)OCC(=O)c1cccc([N+](=O)[O-])c1)Nc1cccc(Cl)c1Cl	APJ antagonist 40.7, CCR6 antag 61.7 | APJ antag conf 80.7
O=C(CSC1=Nc2ccccc2C2CC=NN12)NCc1ccco1 (centres undefined)	none
Cn1nnc(NC(=S)NC(=O)c2cccc3ccccc23)n1	APJ antagonist 50.7 | APJ antag conf 86.2
CCCCN(CC)S(=O)(=O)c1ccc2c(c1)n(C)c(=O)c(=O)n2C	none
Cc1ccc(C(=O)COC(=O)CCC(=O)NC2CCCCC2)cc1[N+](=O)[O-]	APJ antagonist 49 | APJ antag conf inactive
CNc1ccc(S(=O)(=O)NCC(=O)NCCCc2ccccc2)cc1[N+](=O)[O-]	none
C=CCNc1ccccc1S(=O)(=O)NCc1ccccc1	none (no result: APJ antagonist, APJ ag)
CCOC(CCNC(=O)c1cn(CCOC)c(=O)c2c1c1ccccc1n2C)OCC	none
CC1c2cc3c(cc2CCN1C(=O)c1cccc(Cl)c1)OCCCO3 (centres undefined)	none
C[C@@H]1CN(C(=O)c2nc3ccc(Cl)cn3c2CNCC[C@@H]2C[C@@H]3C=C[C@H]2C3)C[C@H](C)O1	none
COn1c(-c2ccccc2)nc2c1CCc1c-2no[n+]1[O-]	none
CC(C)c1ccccc1OCCNC(=O)c1cccnc1	none
CCCCN1C(=O)CC(SC2CC(=O)N(CCCC)C2=O)C1=O (centres undefined)	none (no result: APJ antagonist, APJ ag)
COc1ccc(Nc2nnc(SC(C(=O)Nc3cc(C)ccc3C)c3ccccc3)s2)cc1 (centres undefined)	none
COc1cc(/C=C(\C#N)C(=O)c2c[nH]c3ccccc23)cc(OC)c1O	APJ antagonist 40.4, CCR6 antag 57.5, CXCR6 inh 45.7 | APJ antag conf 79.2
CCOc1ccc2nc(N=NC3=C(O)CC(C)(C)CC3=O)sc2c1	APJ antagonist 41.2 | APJ antag conf 50.6
COc1cc(C(=O)NC(=S)Nc2ccc([N+](=O)[O-])cc2C)cc(OC)c1OC	APJ antagonist 43.0 | APJ antag conf 65.1
CCOC(=O)c1nnc2c(Br)c(-c3ccccc3)nn2c1C	APJ antagonist 44 | APJ antag conf inactive
CC(NC(=O)/C(C#N)=C/c1ccco1)c1ccccc1 (centres undefined)	none
Cc1nn(CCC(=O)NNC(=S)Nc2ccc([N+](=O)[O-])cc2)c(C)c1[N+](=O)[O-]	APJ antagonist 48.9 | APJ antag conf 87.4
CN(C)S(=O)(=O)c1cccc(-c2nn(-c3ccccc3)cc2/C=C(/C#N)C(=O)NCc2ccco2)c1	none
O=C1N/C(=N\S(=O)(=O)Cc2ccccc2)S/C1=C/c1cc([N+](=O)[O-])ccc1O	APJ antagonist 41 | APJ antag conf 55
COc1ccccc1N1CCN(C(=O)c2c(C)cc(=O)oc2C)CC1	APJ antagonist 56.7 | APJ antag conf inactive
COc1ccc(OC)c(C2NC(=O)NC(C)=C2C(=O)OC2CCCCC2)c1 (centres undefined)	none
